Measurements from different studies.
Each line is one published result; the experiments were not run side by side.
Target: Serine/threonine-protein kinase WNK2 (WNK2, Homo sapiens, UniProt Q9Y3S1)

| Structure (SMILES) | assay | conditions | measurement | value |
| --- | --- | --- | --- | --- |
| O=C(Nc1cnc(Oc2ccc(F)cc2)nc1)N1CCc2ncccc2[C@@H]1c1ccc(F)cc1 | cell-free assay, competition with immobilised ligand | 1 µM | remaining binding | 79% |
| Cc1ccc(Nc2nccc(N(C)c3ccc4c(C)n(C)nc4c3)n2)cc1S(N)(=O)=O | enzyme activity, inhibitor | 0.3 µM | inhibition | 2% |
| CC(C)(C)c1nc(-c2cccc(NS(=O)(=O)c3c(F)cccc3F)c2F)c(-c2ccnc(N)n2)s1 | enzyme activity, inhibitor, radiometric | 1 µM | remaining activity | 103% |
| Cc1ccc(NC(=O)c2ccc(C)c(C(F)(F)F)c2)cc1C#Cc1nn(C2CCC(O)CC2)c2ncnc(N)c12 (stereo not drawn) | cell-free assay | 10 µM | remaining signal | 105% |
| COCCOc1nc(-c2ccc(Cl)nc2)nc2c1CN(C(=O)c1ncn3ccccc13)CC2 | cell-free assay, competition with immobilised ligand | 0.1 µM | remaining binding | 100% |
| N#CCCc1ccc2c(c1)-c1[nH]c3ccc([N+](=O)[O-])cc3c1CC(=O)N2 | cell-free assay | 0.5 µM | remaining signal | 112% |
| O=C(NC[C@@H]1[C@H]2CN(C(=O)OCc3cc(C(F)(F)F)cc(C(F)(F)F)c3)C[C@@H]12)c1ccc2[nH]nnc2c1 | cell-free assay, competition with immobilised ligand | 1 µM | remaining binding | 84% |
| CNC(=O)c1cc(Oc2ccc(NC(=O)Nc3ccc(Cl)c(C(F)(F)F)c3)cc2)ccn1 | enzyme activity, inhibitor | 0.3 µM | inhibition | 1% |
| CCCOc1ccc(OC)c(F)c1C(=O)c1ccc(C(=O)N[C@@H]2CNC[C@H]2NC(=O)c2ccc3[nH]ncc3c2)cc1 | enzyme activity, inhibitor | 10 µM | remaining activity | 92% |
| CCN(CC)CCNC(=O)c1c(C)[nH]c(/C=C2\C(=O)Nc3ccc(F)cc32)c1C | enzyme activity, inhibitor | 0.3 µM | inhibition | 3% |
| CN(c1nccc(-c2cnn3ncccc23)n1)C1CC1 | binding | 1 µM | remaining binding | 100% |
| Cc1cnc(NC2CCOCC2)nc1-n1cnc(C(=O)NC(CN)c2cc(F)cc(Cl)c2)c1 (stereo not drawn) | enzyme activity, inhibitor, radiometric | 1 µM | remaining activity | 85% |
| COc1cc(Cl)c(C(=O)N[C@@H](CN[C@H]2CC[C@@H](N)CC2)Cc2ccc(C#N)cc2)cc1-c1ccc(CN[C@H](C)c2ccc(C)cc2)o1 | enzyme activity, inhibitor | 1 µM | remaining activity | 101% |
| Nc1ncnc2occ(-c3ccc(NC(=O)Nc4cc(C(F)(F)F)ccc4F)cc3)c12 | cell-free assay, inhibitor | 20 µM | remaining signal | 65% |
| O=C(N1CCS(=O)(=O)CC1)N1C[C@H](c2ccc(OC(F)(F)F)cc2)C[C@H](c2nc(C3CC3)no2)C1 | cell-free assay, competition with immobilised ligand | 1 µM | remaining binding | 73% |
| Cc1sc(C(=O)NC2COC2)cc1-n1cc(NC(=O)Nc2c(F)cccc2Cl)cn1 | enzyme activity, inhibitor | 10 µM | remaining activity | 91.1% |
| CC(=O)N1CCC(c2ccc(C(=O)NC(=N)N)cc2C(F)(F)F)CC1 | cell-free assay, competition with immobilised ligand | 1 µM | remaining binding | 98% |
| CC(C)(O)[C@H]1CC[C@H](Nc2ccc3ncc(-c4cccc(C(F)(F)F)c4)n3n2)CC1 | enzyme activity, inhibitor | 1 µM | remaining activity | 86.2% |
